Measured values: article PMC6733178 (ACS Omega, 2019)
In brackets after ≈: the same amount, converted by molar mass.

Key:
[1] = tested on: S. aureus ATCC 25923 (Sa); test: MIC, broth microdilution with resazurin; type: cell-based, Staphylococcus aureus; conditions: for MIC: Staphylococcus aureus, ATCC25923, read-out: MIC Values Sa
Method in brief: (§1)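 CLSI broth microdilution. Strains were grown overnight at 35 °C on TSA or TSA with 5% sheep blood. Colonies were suspended in 0.9% saline to 0.5 McFarland, then diluted 1:100 in Mueller Hinton broth (about 1 × 10^6 CFU/mL). Test compound (2 mg/mL DMSO stock) was serially diluted 1:2 from 50 µg/mL final. Resazurin was added at 8 µg/mL final, and plates were incubated 35 °C for 20–24 h and read visually. MIC is the lowest concentration without the resazurin colour change. Each plate carried untreated, DMSO and antibiotic controls.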

[2] = tested on: S. aureus BAA-2312 (Sa12); test: MIC, broth microdilution with resazurin; type: cell-based, Staphylococcus aureus; conditions: for MIC: Staphylococcus aureus, BAA2312, read-out: MIC Values Sa12
Method in brief: as §1

[3] = tested on: S. aureus ATCC 33591 (Sa91); test: MIC, broth microdilution with resazurin; type: cell-based, Staphylococcus aureus; conditions: for MIC: Staphylococcus aureus, ATCC33591, read-out: MIC Values Sa91
Method in brief: as §1

[4] = tested on: S. aureus ATCC 700699 (Sa99); test: MIC, broth microdilution with resazurin; type: cell-based, Staphylococcus aureus; conditions: for MIC: Staphylococcus aureus, ATCC700699, read-out: MIC Values Sa99
Method in brief: as §1

[5] = tested on: S. aureus ATCC 33592 (Sa92); test: MIC, broth microdilution with resazurin; type: cell-based, Staphylococcus aureus; conditions: for MIC: Staphylococcus aureus, ATCC33592, read-out: MIC Values Sa92
Method in brief: as §1

[6] = tested on: S. epidermidis 700296 (Se); test: MIC, broth microdilution with resazurin; type: cell-based; conditions: for MIC: Staphylococcus epidermidis, read-out: MIC Values Se
[7] = tested on: human embryonic kidney (HEK293) cell line; test: In vitro cytotoxicity, resazurin viability; type: cell-based; conditions: HEK293, 24 h incubation
Method in brief: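 HEK293 cells were counted and seeded at 4000 per well. Test compound was serially diluted from 50 µg/mL, added in triplicate, and incubated 24 h. Resazurin (5%) was then added, and plates were incubated 4 and 6 h before reading. Viability was read as fluorescence at 544 nm excitation and 590 nm emission.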

[8] = tested on: B. subtilis ATCC 6623 (Bs); test: MIC, broth microdilution with resazurin; type: cell-based; conditions: NA = No Activity
[9] = tested on: A. baumannii ATCC 19606; test: SYTO-9/propidium iodide; type: cell-based, Acinetobacter baumannii; conditions: compared with positive control Colistin 6.25 μg/mL
[10] = tested on: tested Gram-positive strains (S. aureus incl. MRSA, S. epidermidis, B. subtilis); test: MIC summarised in the text over the tested Gram-positive strains; type: cell-based
[11] = tested on: A. baumannii ATCC 19606 (Type Strain, AB06); test: MIC, broth microdilution with resazurin; type: cell-based, Acinetobacter baumannii
Method in brief: as §1

[12] = tested on: A. baumannii ATCC 747 (Ab47); test: MIC, broth microdilution with resazurin; type: cell-based, Acinetobacter baumannii
Method in brief: as §1

[13] = tested on: A. baumannii ATCC BAA-1605 (Ab05); test: MIC, broth microdilution with resazurin; type: cell-based, Acinetobacter baumannii; conditions: NA = No Activity
Method in brief: as §1

[14] = tested on: three strains of A. baumannii; test: MIC summarised in the text over the three A. baumannii strains; type: cell-based, Acinetobacter baumannii
Method in brief: as §1

[15] = antibiotic-resistant strain, NA = No Activity

Compound	MIC [1] [µg/mL]	MIC [2] [µg/mL]	MIC [3] [µg/mL]	MIC [4] [µg/mL]	MIC [5] [µg/mL]	MIC [6] [µg/mL]	IC50 [7]	further results
O=C(O)c1ccc(-n2cc(/C=N/N(c3ccccc3)c3ccccc3)c(-c3cccc(F)c3)n2)cc1 [Compound 5, 4-[4-[(E)-(Diphenylhydrazono)methyl]-3-(3-fluorophenyl)pyrazol-1-yl]benzoic Acid]	3.12 (≈ 6.56 µM)	3.12 (≈ 6.56 µM)	3.12 (≈ 6.56 µM)	1.56 (≈ 3.27 µM)	0.78 (≈ 1.64 µM)	3.12 (≈ 6.56 µM)	High IC50 values	
O=C(O)c1ccc(-n2cc(/C=N/Nc3ccc(Cl)cc3Cl)c(-c3cccc(F)c3)n2)cc1 [Compound 12, 4-[4-[(E)-[(2,4-Dichlorophenyl)hydrazono]methyl]-3-(3-fluorophenyl)pyrazol-1-yl]benzoic Acid]	3.12 (≈ 6.66 µM)	3.12 (≈ 6.66 µM)	3.12 (≈ 6.66 µM)	0.78 (≈ 1.66 µM)	0.39 (≈ 0.831 µM)	3.12 (≈ 6.66 µM)	High IC50 values	
O=C(O)c1ccc(-n2cc(/C=N/N(c3ccccc3)c3ccccc3)c(-c3ccc(F)cc3)n2)cc1 [Compound 23, 4-[4-[(E)-(Diphenylhydrazono)methyl]-3-(4-fluorophenyl)pyrazol-1-yl]benzoic Acid]	1.56 (≈ 3.27 µM)	3.12 (≈ 6.56 µM)		1.56 (≈ 3.27 µM)	0.78 (≈ 1.64 µM)		High IC50 values	MIC Values Se ([6]; NA = No Activity): no activity; MIC Values Bs ([8]; Table 2): 1.56 µg/mL (≈ 3.27 µM)
CN1CCN(/N=C/c2cn(-c3ccc(C(=O)O)cc3)nc2-c2cccc(F)c2)CC1 [Compound 21, 4-[3-(3-Fluorophenyl)-4-[(E)-(4-methylpiperazin-1-yl)iminomethyl]pyrazol-1-yl]benzoic Acid]								membrane disruption ability (ratio of PI to SYTO-9 signals) [9]: better membrane disruption ability than the positive control; activity against the tested strains (in words) [10]: completely ceased the activity
4-[4-[(2,2-Dibenzylhydrazino)methyl]-3-(3-fluorophenyl)pyrazol-1-yl]benzoic Acid [Compound 7]								MIC Values Sa ([1]; antibiotic susceptible strain, NA = No Activity): 12.5 µg/mL; MIC Values Sa12 [2, 15]: 6.25 µg/mL; MIC Values Sa91 [3, 15]: 6.25 µg/mL; MIC Values Sa99 [4, 15]: 3.125 µg/mL; MIC Values Sa92 [5, 15]: 3.125 µg/mL; MIC Values Bs [8]: 1.56 µg/mL
Colistin [reference compound]								MIC Ab06 ([11]; NA = No Activity): 3.125 µg/mL; MIC Ab47 ([12]; NA = No Activity): 1.56 µg/mL; MIC Ab05 [13]: 3.125 µg/mL
CN(/N=C/c1cn(-c2ccc(C(=O)O)cc2)nc1-c1ccc(F)cc1)c1ccccc1 [Compound 22, 4-[3-(4-Fluorophenyl)-4-[(E)-[methyl(phenyl)hydrazono]methyl]pyrazol-1-yl]benzoic Acid]	12.5 (≈ 30.2 µM)		12.5 (≈ 30.2 µM)	12.5 (≈ 30.2 µM)	6.25 (≈ 15.1 µM)	12.5 (≈ 30.2 µM)		membrane disruption ability (ratio of PI to SYTO-9 signals) [9]: better membrane disruption ability than the positive control; activity against the tested strains (in words) [10]: moderate activity
O=C(O)c1ccc(-n2cc(/C=N/Nc3ccc(Br)cc3)c(-c3cccc(F)c3)n2)cc1 [Compound 10, 4-[4-[(E)-[(4-Bromophenyl)hydrazono]methyl]-3-(3-fluorophenyl)pyrazol-1-yl]benzoic Acid]	12.5 (≈ 26.1 µM)	12.5 (≈ 26.1 µM)	12.5 (≈ 26.1 µM)	6.25 (≈ 13 µM)	6.25 (≈ 13 µM)	12.5 (≈ 26.1 µM)		MIC ([11]; Acinetobacter baumannii, ATCC19606, read-out: MIC Ab06): 3.12 µg/mL (≈ 6.52 µM); MIC ([12]; Acinetobacter baumannii, ATCC747, read-out: MIC Ab47): 6.25 µg/mL (≈ 13 µM); activity against A. baumannii strains (in words) [14]: moderate activity
